This is a sample that favours compounds with a hit; in the whole collection about 9% have one here.
D1 mod = D1 CRE-luciferase signal change, two-sided – cell-based, HEK293 D1, dopamine EC30, D1 allosteric modulator project, primary screen. D(1A) dopamine receptor (Homo sapiens), P21728. dopamine EC30 potentiation; actives deviate in either direction. B-score at 10 µM. actives 5.9% (n = 58,000). AID 641, 2007;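 active = luminescence count or its row- and column-corrected plate score outside the 99.7% band of the plate's sample wells, on either side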
Htt clearance = clearance of mutant huntingtin inclusions, primary screen, imaging, HeLa Exon1htt(103Q)mCFP, confocal imaging | aggregate imaging; zero = plate's median compound well | inhibition, % at 1.5 µM | actives 0.42% (n = 47,000) | AID 853, 2007;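 active = inhibition of aggregate fluorescence above about 70%, also judged a hit by eye on the cell image, limit read from the data, passing the limit was not always enough; inconclusive = no rule stated for this call; inactive = not judged a hit on image review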;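 note: cells exposed to compound for three days before fixation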
AP ELISA ortho = alternative complement pathway inhibitors, primary screen, biochemical, ELISA, human serum, orthogonally pooled compounds | LPS-coated ELISA, C3 deposition; tested in compound mixtures | inhibition, % at 5 µM | actives 0.08% (n = 62,000) | AID 1235, 2008;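 active = inhibition above 30% in each of the two pooled mixtures holding the compound, so the lower value exceeds 30%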;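 note: 0% = serum in Mg-EGTA without compound and 100% = EDTA serum blank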
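Assay system: Human serum alternative complement pathway, C3 deposition on LPS-coated wells | Incubation: 1 h serum-compound exposure at 37 °C | Doses: 5 µM per compound in ten-compound mixtures | Read-out: Percent inhibition | Technique: ELISA with HRP anti-human C3 antibody, TMB substrate, absorbance 450 nm | Replication: Two pool placements per compound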
M1 agonist = M1 muscarinic receptor agonists, primary screen, CHO-M1 cells, Fluo-4 calcium, agonist mode | Fluo-4 calcium fluorescence; active compounds read high | B-score at 10 µM | actives 3% (n = 64,000) | AID 626, 2007;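 active = fluorescence rise, raw or as B-score row- and column-corrected plate score, outside the 99.7% band of its plate's samples, either direction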
M1 antag = antagonists of rat M1 muscarinic receptor; CHO-M1 cells, Fluo-4 calcium, ACh EC80 antagonist mode; active compounds read low; B-score at 10 µM; actives 3.4% (n = 64,000); AID 628, 2007;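 active = calcium fluorescence response, raw or row-and-column corrected B-score, differing from the plate sample mean either way at a set confidence level, mostly lower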
Target sequence (P08482 whole entry, looked up): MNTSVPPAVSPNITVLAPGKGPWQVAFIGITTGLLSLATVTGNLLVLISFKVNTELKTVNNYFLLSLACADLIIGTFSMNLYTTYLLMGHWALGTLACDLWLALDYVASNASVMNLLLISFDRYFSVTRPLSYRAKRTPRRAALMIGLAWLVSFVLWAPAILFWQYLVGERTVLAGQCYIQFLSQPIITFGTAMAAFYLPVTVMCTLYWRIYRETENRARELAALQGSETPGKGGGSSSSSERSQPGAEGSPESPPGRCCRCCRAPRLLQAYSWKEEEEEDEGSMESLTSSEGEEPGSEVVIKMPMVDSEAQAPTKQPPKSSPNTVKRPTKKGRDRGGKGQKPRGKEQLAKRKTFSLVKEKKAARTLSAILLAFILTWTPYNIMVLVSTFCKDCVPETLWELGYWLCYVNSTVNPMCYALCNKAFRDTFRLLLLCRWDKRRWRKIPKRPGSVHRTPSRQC
M1 antag conf = rat M1 muscarinic receptor antagonists, confirmation, CHO cells, Fluo-4 calcium, duplicate; shares compounds with M1 antag; ACh EC80 antagonism; active compounds read low; calcium response (max-min fluorescence) at 10 µM; actives 43% (n = 1,700); AID 677, 2007;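 active = calcium response below the same-plate mean of wells given acetylcholine alone at its 80%-effect dose, minus 3 SD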;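 note: raw fluorescence intensity difference in arbitrary instrument units and not normalized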
mGluR4 antag = human mGluR4 response to M1 antagonist hits, M1 allosteric modulator project, cell-based, antagonist mode, secondary assay 1. shares compounds with M1 antag. CHO-mGluR4 calcium flux, Fluo-4 fluorescence, glutamate EC80; active compounds read low. fluorescence response (max-min) at 10 µM. actives 0.9% (n = 1,700). AID 678, 2007;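 active = fluorescence response below the plate's average for near-maximal glutamate wells, less 3 SD of those wells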;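 note: raw unnormalized fluorescence span taken in the window right after glutamate addition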
* marks the source's active call; other numbers are inactive results; ? = inconclusive; nt = no result shown.

SMILES	D1 mod	Htt clearance	AP ELISA ortho	M1 agonist	M1 antag	M1 antag conf	mGluR4 antag
Cc1ccc(Nc2nc(CSc3nnnn3C)cs2)cc1	-1.1	21	-5	-0.32	-4.8*	464	229
O=C1c2cccnc2C(=O)N1Cc1ccccc1	3.6	nt	6	-0.13	0.35	nt	nt
CC(=O)Nc1c2c(nn1-c1ccc(C)cc1C)CSC2	-1.4	20	-11	-0.31	-1.9*	641	259
COc1ccc(NC(=O)c2ccc(CN3CCN(c4ccccc4)CC3)cc2)cc1OC	-1.4	nt	1	-0.57	-2.7*	593	240
NCCCC(=O)N1c2ccccc2Sc2ccccc21	-0.61	nt	13	-0.041	-13*	59*	244
CCCCCn1c(=NC(C)=O)c(C#N)cc2c(=O)n3ccccc3nc21	1.3	44	14	1.3	-0.19	nt	nt
CCc1c(O)nc(SCC(=O)Nc2ccccc2OC)[nH]c1=O	-0.78	nt	5	0.62	-1*	529	166
Cc1cc(-c2nnc(SCc3ccccn3)o2)no1	0.71	48	12	-0.92	-1.8*	602	241
CC(C)(C)NS(=O)(=O)c1ccc(NC(=O)C(Sc2ccccc2)c2ccccc2)cc1 (centres undefined)	nt	-1	nt	nt	nt	nt	nt
COc1ccc(S(=O)(=O)N2CCN(S(=O)(=O)c3ccc4c(c3)OCCO4)CC2)cc1C	1.4	15	-1	-0.31	0.79	nt	nt
COc1ccc(CC(=O)NC2CC(C)(C)NC(C)(C)C2)cc1	nt	-85	nt	nt	nt	nt	nt
Cc1ccc(C(C(=O)NC2CCCC2)N(Cc2cccnc2)C(=O)c2snc(C(N)=O)c2N)o1 (centres undefined)	0.0015	nt	-8	-0.028	-0.32*	600	221
CCN(CCCNC(=O)C1CCN(S(=O)(=O)c2cccc3nonc23)CC1)Cc1ccccc1	-0.18	nt	11	-0.1	-6.8*	304*	166
CN(C)CCCOC(=O)CCc1ccccc1	-0.028	-29	-7	0.43	-1.9	nt	nt
CC(=O)Nc1ccc(NC(=O)C(F)(F)F)cc1	nt	4	nt	nt	nt	nt	nt
Cc1csc(/C(=N\O)c2csc(C)n2)n1	-1.2	-46	18	-0.034	-0.0058	nt	nt
O=P1(c2ccccc2)C=Cn2c1cc1c2CCCC1 (centres undefined)	-1.4	40	-5	-0.28	0.58	nt	nt
O=C1c2oc3ccc(F)cc3c(=O)c2C(c2ccccc2)N1CC1CCCO1 (centres undefined)	nt	-5	-4	0.22	-0.24	nt	nt
O=C(CCN1C(=O)C2C3C=CC(C3)C2C1=O)Nc1ccc2c(c1)OCO2 (centres undefined)	-0.3	62	10	0.31	-2.6*	588	211
COc1cc(Nc2nc3ccccc3n3nnnc23)cc(OC)c1OC	nt	-175	nt	nt	nt	nt	nt
CCCCOc1ccc(CN2CCCCC2)cc1	0.047	nt	14	-0.26	-5.1*	283*	262
Cc1ccc2c(c1)[C@@H]1CN(C)CC[C@@H]1N2S(=O)(=O)c1ccc(F)cc1	nt	nt	-1	-0.054	0.32	nt	nt
Cc1cc(C(=O)OCC(=O)N(C)C2CCS(=O)(=O)C2)c(C)n1-c1ccccc1 (centres undefined)	-0.62	-19	2	0.12	-2.7*	544	227
Cc1ccc2c(CN3CCN(Cc4ccc5c(c4)OCO5)CC3)cc(=O)oc2c1C	-0.28	-24	-5	0.13	-2.3*	475*	256
c1ccc(CSc2nnc(-c3ccncc3)o2)cc1	nt	nt	7	nt	nt	nt	nt
